# From PubChem BioAssay
# A selection: hits, their analogues and other compounds. The true share with any hit is near 1.2%.
# G6PDH counter – inhibits Leuconostoc G6PDH, flagging false hits in G6PDH-based assays. Purified L. mesenteroides G6PDH, diaphorase/resazurin coupled fluorescence, 45 min. actives 0.12% (n = 200,000). inhibition, % at 5 µM; in the data active = inhibition above about 50%
# Diaphorase act – diaphorase activation or chemical reduction counter-screen; actives 0.005% (n = 190,000); AID 1229; Diaphorase/resazurin coupled assay, resorufin fluorescence, 16 min; hits give high values; 1 = vehicle wells, 0 = NADH-free wells; activation factor at 20 µM;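 active = diaphorase activity raised at least twofold by the compound at 20 µM; inactive = activation factor below 2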
#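 test system = bacterial diaphorase enzyme (C. kluyveri) | quantity = enzyme 0.07 U/mL final | reagent = NADH substrate 0.114 mM plus resazurin dye 0.1 mM, final | incubation = 16 min enzyme reaction, ambient temperature | buffer or medium = HEPES pH 7.4 buffer with MgCl2 and Tween 20 | signal = fluorescence of resorufin, 544 nm excitation, 590 nm emission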
# Diaphorase inh – diaphorase inhibition or chemical oxidation counter-screen; diaphorase resazurin-to-resorufin fluorescence, NADH, 16 min; bacterial (C. kluyveri) enzyme, not human; inhibition, % at 20 µM; actives 0.69% (n = 190,000); AID 1217;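 active = primary screen inhibition at 20 µM above a set limit, cut at about 50% in these data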;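 also: plate controls were DMSO with full reaction for no effect and wells lacking NADH for full effect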
#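 Assay system: diaphorase enzyme from Clostridium kluyveri; Input: enzyme working solution with 0.14 U/mL diaphorase; Timing: 16 min at room temperature; Technique: resorufin fluorescence, excitation 544 nm, emission 590 nm; Benchmarks: positive control minus NADH, DMSO neutral control.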
# HKDC1 inh – HKDC1 (human) hexokinase inhibition | Q2TB90 | recombinant HKDC1, G6PDH/diaphorase resazurin coupled fluorescence | inhibition, % at 20 µM | actives 0.16% (n = 340,000);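 active = inhibition above about 35% when tested at 20 µM, limit read from the data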;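 also: plate controls were DMSO wells with enzyme for no effect and DMSO wells lacking enzyme for full effect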
# Target sequence (Q2TB90 whole entry, looked up): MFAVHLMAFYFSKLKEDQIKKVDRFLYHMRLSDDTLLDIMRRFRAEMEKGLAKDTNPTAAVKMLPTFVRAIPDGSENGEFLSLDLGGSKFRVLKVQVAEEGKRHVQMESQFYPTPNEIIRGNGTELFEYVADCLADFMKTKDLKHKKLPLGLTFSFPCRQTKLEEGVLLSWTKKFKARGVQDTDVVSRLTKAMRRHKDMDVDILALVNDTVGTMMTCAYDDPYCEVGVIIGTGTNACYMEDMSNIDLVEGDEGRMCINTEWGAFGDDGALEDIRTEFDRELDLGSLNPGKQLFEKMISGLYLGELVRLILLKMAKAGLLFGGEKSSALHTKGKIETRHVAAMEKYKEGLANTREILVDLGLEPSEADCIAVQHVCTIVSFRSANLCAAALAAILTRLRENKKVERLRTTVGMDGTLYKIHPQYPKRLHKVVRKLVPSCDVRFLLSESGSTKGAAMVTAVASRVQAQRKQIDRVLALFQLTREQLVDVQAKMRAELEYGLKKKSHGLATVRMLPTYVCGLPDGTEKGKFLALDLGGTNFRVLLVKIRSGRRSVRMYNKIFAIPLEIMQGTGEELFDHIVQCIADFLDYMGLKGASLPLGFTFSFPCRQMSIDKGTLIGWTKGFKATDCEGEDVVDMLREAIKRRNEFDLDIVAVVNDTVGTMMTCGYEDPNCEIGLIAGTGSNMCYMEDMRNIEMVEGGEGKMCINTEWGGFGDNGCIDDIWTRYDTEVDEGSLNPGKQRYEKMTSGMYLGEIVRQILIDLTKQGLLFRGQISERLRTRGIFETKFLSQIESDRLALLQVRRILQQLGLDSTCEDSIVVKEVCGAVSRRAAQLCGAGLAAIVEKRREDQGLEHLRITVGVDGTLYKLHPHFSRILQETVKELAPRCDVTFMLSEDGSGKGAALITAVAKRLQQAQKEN
#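 Assay system: recombinant HKDC1 hexokinase; detection: coupled resazurin fluorescence, excitation 525 nm, emission 613 nm; benchmarks: DMSO-plus-enzyme-mix negative control, buffer-substituted positive control; compound dosing: single 20 µM dose; schedule: 90 min at room temperature in dark; also added: glucose plus 1 mM ATP as hexokinase substrates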
# PfGluPho inh – PfG6PD (Plasmodium falciparum) enzyme inhibition; inhibition, % at 20 µM; actives 0.78% (n = 350,000); PfGluPho enzyme, NADPH resazurin-diaphorase fluorescence;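 active = inhibition reaching at least a set limit at 20 µM in the primary screen, cut at about 59% in these data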;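 also: 0% = DMSO wells with substrate and 100% = DMSO wells lacking glucose-6-phosphate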
# HKDC1 act conf2 – confirmation of human HKDC1 activators. inhibition, % at 20 µM. recombinant HKDC1, G6PDH/diaphorase resazurin fluorescence; hits give low values. actives 14% (n = 740). shares compounds with HKDC1 inh. AID 504708;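 active = inhibition at or below a set negative limit, negative inhibition meaning the enzyme was activated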
# PfG6PD confirm – confirmation of Plasmodium falciparum G6PD inhibitors; shares compounds with PfGluPho inh; inhibition, % at 20 µM; AID 504753; actives 34% (n = 2,400); recombinant PfGluPho, NADPH-diaphorase-resazurin fluorescence;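 active = inhibition of at least 50% at 20 µM in any single replicate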;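 also: 0% = DMSO with substrate and 100% = DMSO lacking glucose-6-phosphate substrate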
# Diaph ctr 10uM – inhibits diaphorase or oxidizes, flagging false PfG6PD hits; shares compounds with PfGluPho inh; actives 39% (n = 820); diaphorase-coupled resazurin reduction, fluorescence, NADPH 10 uM; inhibition, % at 20 µM;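 active = average inhibition reaching 50% or more with the compound at 20 µM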;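 also: resorufin red fluorescence formed as diaphorase reduces resazurin using NADPH; 0% = DMSO with enzyme and 100% = DMSO without enzyme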
# Diaph ctr 30uM – counter-screen for P. falciparum G6PD inhibitors: diaphorase inhibitors, oxidizers. shares compounds with PfGluPho inh. Diaphorase/resazurin coupled assay, resorufin fluorescence, 30 uM NADPH. inhibition, % at 20 µM. actives 29% (n = 820);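 active = inhibition averaging 50% or more, tested at 20 µM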;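 also: 0% = DMSO with enzyme and 100% = DMSO wells lacking diaphorase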
# Active calls of the source: *; x = no result given; ! = repeats disagree.
SMILES,G6PDH counter,Diaphorase act,Diaphorase inh,HKDC1 inh,PfGluPho inh,HKDC1 act conf2,PfG6PD confirm,Diaph ctr 10uM,Diaph ctr 30uM
CCOC(=O)C1(COCc2ccccc2)CCCCC1=O (configuration not stated),x,x,x,x,-13,x,x,x,x
COc1cc(/C=C2\SC(c3ccc(C)cc3)=NC2=O)ccc1O,-70,0.6,36,33,64*,32,54*,2,-4
COc1ccc(C(=O)c2coc3c2C(=O)C(=O)c2ccccc2-3)cc1,x,x,x,61*,111*,45,104*,97*,92*
CCc1ccc(S(=O)(=O)/N=C2\C=C(Nc3ccc(C(=O)O)cc3)C(=O)c3ccccc32)cc1,x,x,x,54*,65*,60,31,x,x
CCOc1ccc(S(=O)(=O)Nc2cc(SCC(=O)O)c(O)c3ccccc23)cc1,x,x,x,60*,104*,31,97*,46,32
Cc1ccc(S(=O)(=O)/N=C2\C=C(Nc3cccc(C(=O)O)c3)C(=O)c3ccccc32)c(C)c1,x,x,x,39*,70*,58,39,x,x
CCOC(=O)C(Cc1ccc(O)c([N+](=O)[O-])c1)N1C(=O)c2ccccc2C1=O (configuration not stated),x,x,x,9,-18,x,x,x,x
Cc1[nH]c2ccccc2c1C1=CC(=O)C=CC1=O,x,x,x,58*,129*,53,114*,93*,53*
Cc1ccc(-c2ccc(/C=C3\C(=O)ON=C3c3ccccc3)o2)c([N+](=O)[O-])c1,7,0.7,27,43*,70*,10,5,x,x
Oc1ccc(Br)cc1CNc1cccc2cccnc12,x,x,x,40*,72*,6,15,x,x
CC1COCC(C)N1C1=C(Cl)C(=O)c2ccccc2C1=O (configuration not stated),x,x,x,38*,75*,43,64*,28,24
CNCc1ccccc1Sc1cc(O)ccc1O,58*,0.7,32,64*,92*,65,97*,53*,18
O=C1C=C(N(CCO)Cc2ccccc2)c2ccccc2C1=O,54*,0.8,21,35*,71*,29,46,x,x
COC1=CC(=O)c2c(ccc3ncnc(N)c23)C1=O,x,x,x,87*,127*,88,108*,99*,100*
O=C(CN1C(=O)c2cccc3cccc1c23)NC1CCCC1,x,x,x,0,11,x,x,x,x
Nc1ccc(S(=O)(=O)c2cc(O)c3ccccc3c2O)cc1,x,x,x,55*,103*,69,70*,33,19
C[C@H]1CN([C@@H](C)CO)C(=O)c2cc(Br)cnc2O[C@H]1CN(C)Cc1ccccc1C(=O)O,x,x,x,x,0,x,x,x,x
Cc1cccc(-c2noc(CN(C)C(=O)c3ccc4c(c3)OCO4)n2)c1,x,x,x,2,15,x,x,x,x
O=C1c2ccccc2-c2onc3ccc(Oc4ccccc4)c1c23,28,0.7,25,34,38,28,x,x,x
CCOc1ccc(S(=O)(=O)NCc2ccccc2)cc1C(N)=O,6,0.8,16,-7,42,x,x,x,x
CC(C)c1cc(C(=O)OCC(=O)NC2CCS(=O)(=O)C2)c(O)c(C(C)C)c1 (configuration not stated),x,x,x,x,0,x,x,x,x
COC(=O)c1ccc(NCc2c(O)ccc(O)c2Br)cc1Cl,x,x,x,45*,104*,21,39,x,x
COc1cc(/C=C2\SC(c3ccccc3)=NC2=O)cc(Cl)c1O,17,0.4,64*,49*,61*,24,46,x,x
O=C1C(=O)c2c(ccc3ccccc23)-c2ccccc21,x,x,x,33,62*,-7,17,x,x
COc1cccc(CN(C)C(=O)C2CCCN(C(=O)c3ccc(Cl)cc3)C2)c1 (configuration not stated),x,x,x,x,-1,x,x,x,x
SMILES,G6PDH counter,Diaphorase act,Diaphorase inh,HKDC1 inh,PfGluPho inh,HKDC1 act conf2,PfG6PD confirm,Diaph ctr 10uM,Diaph ctr 30uM
O=C1C(SCCO)=C(SCCO)C(=O)c2ccccc21,x,x,x,72*,119*,84,107*,87*,84*
C=CC[C@H](CC(=O)NCCO)C(=O)N[C@H](COC(=O)[C@H](CC=C)CC(=O)OC(C)(C)C)Cc1c[nH]c2ccccc12,x,x,x,-4,17,x,x,x,x
Cc1onc(-c2ccccc2)c1C(=O)NC(=S)NNC(=O)c1ccccc1O,0,0.8,22,-45,-33,-17,x,x,x
O=C(CSc1nnc(C2CC2)n1C1CC1)N1CCN(c2ccc(O)cc2)CC1,x,x,x,x,56,x,x,x,x
CC(NC1=CC(=O)c2cccnc2C1=O)C(O)c1ccccc1 (configuration not stated),x,x,x,46*,105*,43,74*,47,43
COC1=C(Br)C(=O)c2ncccc2C1=O,x,x,x,56*,112*,65,91*,73*,75*
O=C(O)c1cc(O)c2c(c1)[C@H]([C@H]1c3cc(C(=O)O)cc(O)c3C(=O)c3c(O[C@@H]4O[C@H](CO)[C@@H](O)[C@H](O)[C@H]4O)cccc31)c1cccc(OC3O[C@H](CO)[C@@H](O)[C@H](O)[C@H]3O)c1C2=O (some centres not stated),x,x,x,87*,71*,52,6,x,x
CCOC(=O)c1ccc(NC(=O)Nc2nncs2)cc1,x,x,x,x,0,x,x,x,x
O=S(=O)(c1ccc(S(=O)(=O)N2CCCC2)cc1)N1CCCCC1,x,x,x,-7,2,x,x,x,x
CC(/C=N/n1c(-c2ccccn2)n[nH]c1=S)=C\c1ccccc1,x,x,x,-2,18,x,x,x,x
COc1ccc(OC)c(C(=O)COC(=O)COc2ccccc2F)c1,x,x,x,5,-8,x,x,x,x
CC[n+]1ccc(/C=C2\Sc3ccccc3N2CCCS(=O)(=O)[O-])c2ccccc21,15,0.9,7,-3,-2,x,x,x,x
O=C1/C(=C/Nc2cccc([N+](=O)[O-])c2)CCc2ccccc21,31,0.6,39,41*,67*,5,35,x,x
Clc1ccc(N=c2ssnc2Cl)nc1,14,x,x,-194,87*,-80*,52*,-22,-18
COC(=O)C[C@@H]1C[C@@H]2c3cc(NS(=O)(=O)c4ccc(F)cc4)ccc3O[C@@H]2[C@H](CO)O1,x,x,x,x,14,x,x,x,x
COc1ccccc1NS(=O)(=O)c1cc(NC(=O)c2cccs2)ccc1N1CCCCC1,14,0.9,13,-3,-3,x,x,x,x
Cc1cccc(C)c1Nc1nnc(SCc2cn3cccc(C)c3n2)s1,16,0.5,47,34,16,54,x,x,x
COc1ccc(CNC(=O)c2cncc(Br)c2)cc1,x,x,x,-2,-5,x,x,x,x
O=C(O)CSc1cc(NS(=O)(=O)c2cccc([N+](=O)[O-])c2)c2ccccc2c1O,x,x,x,59*,106*,48,89*,51*,41
